Compound activity: PubChem BioAssay, several laboratories
NR2E3 ag-1 = activates human photoreceptor nuclear receptor NR2E3; Q9Y5X4; GST-NR2E3/biotin-RetCOR TR-FRET, 1536-well; inhibition of corepressor binding, % at 4.78 µM; 320,000 tested, 0.12% active; AID 2300;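 active = percent inhibition above the cutoff of mean plus 3 SD of all tested compounds, set per screening campaign, cut at about 20% in these data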
Target sequence (Q9Y5X4 whole entry, looked up): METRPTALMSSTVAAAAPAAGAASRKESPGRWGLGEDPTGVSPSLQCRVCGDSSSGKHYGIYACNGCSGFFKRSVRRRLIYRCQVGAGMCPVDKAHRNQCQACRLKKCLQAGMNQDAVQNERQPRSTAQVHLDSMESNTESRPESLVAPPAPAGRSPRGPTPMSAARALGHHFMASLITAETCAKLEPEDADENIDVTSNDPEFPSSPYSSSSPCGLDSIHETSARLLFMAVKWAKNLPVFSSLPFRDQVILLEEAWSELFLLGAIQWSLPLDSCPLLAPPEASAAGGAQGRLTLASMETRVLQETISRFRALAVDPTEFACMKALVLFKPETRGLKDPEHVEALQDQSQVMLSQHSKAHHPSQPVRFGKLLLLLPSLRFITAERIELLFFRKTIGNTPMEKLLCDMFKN
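Format: 1536-well format; test system: GST-NR2E3 and biotin-RetCOR proteins; read-out basis: percent inhibition of TR-FRET ratio; timing: 5 h incubation at 4 °C; detection: time-resolved FRET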
MPTP inh = inhibitors of mitochondrial permeability transition pore. isolated mouse mitochondria, Ca2+ swelling absorbance, 30 min. inhibition, % at 10 µM. 360,000 tested, 1.4% active;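 active = inhibition of 50% or more, scaled per plate between neutral and stimulator controls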
aDG glyco act = increases alpha dystroglycan glycosylation; Pro5-aDG cells, alpha-DG glycosylation AlphaScreen (IIH6); 0% Pro5, 100% B10-LARGE cell signal; activation, % at 10 µM; 360,000 tested, 0.22% active; AID 624168;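 active = activation of at least 8% versus controls, or a plate z-score of at least 8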;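 note: Pro5 are CHO cells carrying HIG-tagged alpha-DG that lacks glycosylation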
Jurkat NFkB inh = inhibitors of the PMA/ionomycin-induced NF-kB reporter in Jurkat cells; PMA/ionomycin-induced NF-kB luciferase reporter, luminescence; 330,000 tested, 0.53% active; inhibition, % at 4 µM; AID 435003; in the data active = inhibition above about 50%
697 NFkB inh = inhibitors of the PMA/ionomycin-induced NF-kB reporter in 697 B cells | inhibition, % at 4 µM | 697 B-cell NF-kB luciferase reporter, 16 h | 330,000 tested, 0.33% active; in the data active = inhibition above about 35%
NR2E3 ag-2 = human photoreceptor-specific nuclear receptor agonism; Q9Y5X4; CHO-S Gal4-NCOR/VP16-NR2E3 two-hybrid, luciferase; inhibition of corepressor binding, % at 3.98 µM; 360,000 tested, 0.35% active;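 active = inhibition above the mean of all tested compounds plus 3 SD, cut at about 70% in these data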;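 note: higher means lower luciferase signal from less NR2E3 corepressor binding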
NR2E3 ag conf = NR2E3 agonism confirmed in two-hybrid assay; AID 624378; shares compounds with NR2E3 ag-2; CHO-S mammalian two-hybrid NR2E3-NCOR, luciferase luminescence; 2,300 tested, 51% active; inhibition, % at 3.98 µM;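 active = average inhibition above a cutoff equal to the mean inhibition of all tested compounds plus one SD, cut at about 70% in these data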
GAL4-VP16 luc = reduces GAL4-VP16 reporter signal in NR2E3 counterscreen. shares compounds with NR2E3 ag-2. CHO-S GAL4-VP16 luciferase reporter, luminescence. inhibition, % at 3.98 µM. 2,300 tested, 29% active;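 active = mean inhibition above a cutoff equal to the average over all tested compounds plus one standard deviation, cut at about 70% in these data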;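 note: luciferase from a UAS reporter driven by GAL4-VP16 transactivation; higher means less reporter light so more repression of VP16 activity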
MPTP counter = membrane potential counter-screen of mitochondrial pore inhibitors; isolated mitochondria, Rhodamine 123 fluorescence; AID 624504; 5,000 tested, 78% active; shares compounds with MPTP inh; inhibition, % at 10 µM; in the data active = inhibition above about 22%
Large screens that a line does not name were inactive (follow-up assays come after a bar, where shown). The list is not random: actives were taken first. Their share in the collection is about 2.4%.

CC(NC(=O)c1cc(COc2ccc3ncccc3c2)on1)c1ccc(F)cc1 (stereo unspecified)	MPTP inh 94.0, NR2E3 ag-2 85.5 | NR2E3 ag conf 96.4 | GAL4-VP16 luc 88.0 | MPTP counter 85.8
CC(C)(C)NC(=O)CN1CCCN(C(=O)c2cccc(S(=O)(=O)N3CCc4ccccc43)c2)CC1	none
Cc1cc(OCc2cc(C(=O)N3CCC(Oc4cccnc4)CC3)no2)cc(C)c1Cl	MPTP inh 68.6, NR2E3 ag-2 93.7 | NR2E3 ag conf 93.5 | GAL4-VP16 luc 74.5 | MPTP counter 102.4
O=C(Nc1cccc(S(=O)(=O)N2CCCCC2)c1)c1ccccc1NS(=O)(=O)c1ccc(F)cc1	MPTP inh 96.1, NR2E3 ag-2 85.5 | NR2E3 ag conf 98.0 | GAL4-VP16 luc 70.6 | MPTP counter 81.0
Nc1nc2ccccc2cc1C(=O)NCc1ccc(Cl)cc1Cl	MPTP inh 67.1, NR2E3 ag-2 91.1 (no result: NR2E3 ag-1, Jurkat NFkB inh, 697 NFkB inh) | NR2E3 ag conf 96.9 | GAL4-VP16 luc 79.2 | MPTP counter 97.3
O=C(c1cc(COc2ccc3ncccc3c2)on1)N1CCCCCC1	MPTP inh 98.5, NR2E3 ag-2 71.4 | NR2E3 ag conf 95.2 | GAL4-VP16 luc 75.9 | MPTP counter 100.6
CC12CCCc3c(O)cc(=O)n(c31)-c1ccccc12 (stereo unspecified)	none
CC1CN(c2ccc(Cl)cc2[N+](=O)[O-])CCN1S(C)(=O)=O (stereo unspecified)	none
O=C(c1ccccc1)c1ccc(Cn2cc(-c3ccccc3)nn2)cc1	MPTP inh 84.6, aDG glyco act 4.5 | NR2E3 ag conf 84.2 | GAL4-VP16 luc inactive | MPTP counter 98.8
CCOc1cccc(C2C(C(=O)c3ccc(C)o3)=C(O)C(=O)N2Cc2ccccc2)c1 (stereo unspecified)	none (no result: NR2E3 ag-1)
CCOC(=O)[C@]12CCCC=C1N(CCc1ccc(OC)c(OC)c1)C(=O)[C@H](CC(=O)N1CCSCC1)C2	none (no result: NR2E3 ag-1, Jurkat NFkB inh, 697 NFkB inh, NR2E3 ag-2)
COc1cccc(C(=O)Nc2nnc(S(=O)(=O)N(C)Cc3ccc(F)cc3)s2)c1	MPTP inh 56.4 | NR2E3 ag conf inactive | GAL4-VP16 luc inactive | MPTP counter 80.0
Cc1cc(NC2CCCCC2)nc(NCc2ccccc2)n1	MPTP inh 85.8, NR2E3 ag-2 75.0 | NR2E3 ag conf 91.7 | GAL4-VP16 luc 75.7 | MPTP counter 110.9
Clc1cccc(Cl)c1CON/C=N/c1ncnc2sccc12	MPTP inh 69.4 | NR2E3 ag conf inactive | GAL4-VP16 luc inactive | MPTP counter 40.8
COc1ccc(NC(=O)C2CCC(C(C)(C)C)CC2)cc1S(=O)(=O)N1CCOCC1 (stereo unspecified)	none
O=C(NC1CCCC1)c1cc(COc2ccc3ncccc3c2)on1	MPTP inh 94.7, NR2E3 ag-2 95.3 | NR2E3 ag conf 94.6 | GAL4-VP16 luc 84.5 | MPTP counter 93.6
CC(C)OC(=O)NCCOC(=O)Nc1ccc(Cl)c(Cl)c1	MPTP inh 97.4 | NR2E3 ag conf 92.1 | GAL4-VP16 luc 74.4 | MPTP counter 98.1
COc1cc(/C=C(/C#N)c2ccccc2)ccc1Oc1ccc([N+](=O)[O-])cn1	none
CC(=O)N1CCN(c2ccc(Oc3ccc([N+](=O)[O-])c(C(F)(F)F)c3)cc2)CC1	MPTP inh 80.2, NR2E3 ag-2 99.6 | NR2E3 ag conf 96.3 | GAL4-VP16 luc 80.5 | MPTP counter 75.7
O=C(c1ccc(S(=O)(=O)Cc2ccccc2F)c([N+](=O)[O-])c1)N1CCCCCC1	none
Cc1cc(-c2ccc(C)c(S(=O)(=O)NCCCN3CCN(c4ccccc4F)CC3)c2)on1	MPTP inh 72.5 | NR2E3 ag conf 76.4 | GAL4-VP16 luc inactive | MPTP counter 84.8
CC(C)C1Nc2c(O)cc(Cl)c([N+](=O)[O-])c2C2C=CCC21 (stereo unspecified)	MPTP inh 92.5, NR2E3 ag-2 98.6 (no result: NR2E3 ag-1, Jurkat NFkB inh, 697 NFkB inh) | NR2E3 ag conf 100.4 | GAL4-VP16 luc 91.2 | MPTP counter 77.9
CC(C)Cc1ccc(C(C)C(=O)Nc2cccnc2)cc1 (stereo unspecified)	MPTP inh 84.9 | NR2E3 ag conf 88.6 | GAL4-VP16 luc 75.9 | MPTP counter 79.2
O=C(Nc1ccc(OC(F)(F)F)cc1)N1CCN(c2ccnc3cc(Cl)ccc23)CC1	MPTP inh 96.4 | NR2E3 ag conf 93.9 | GAL4-VP16 luc inactive | MPTP counter 81.0
COc1cccc(C(=O)Nc2ccccc2)c1	none
COc1ccc(Nc2cc(C)nc(NCc3ccccc3)n2)cc1	MPTP inh 57.1 | NR2E3 ag conf 85.7 | GAL4-VP16 luc inactive | MPTP counter 46.8
C=CCn1c(SCC(=O)Nc2sccc2C(N)=O)nc2ccc(Cl)cc2c1=O	none | NR2E3 ag conf inactive | GAL4-VP16 luc inactive
CCOC(=O)C(=O)NNc1ccc(C)cc1	none | NR2E3 ag conf inactive | GAL4-VP16 luc inactive
N/C(=N\OC(=O)c1ccc([N+](=O)[O-])cc1)c1cccnc1	none
Cc1ccc(C2C(/C=C3/SC(=S)NC3=O)=C(c3cccs3)Oc3ccccc32)cc1 (stereo unspecified)	MPTP inh 98.8, NR2E3 ag-2 74.2 | NR2E3 ag conf 87.1 | GAL4-VP16 luc inactive | MPTP counter 48.1
OC[C@H]1OC(O)[C@@H](O)[C@@H](O)[C@@H]1O (stereo partly specified)	none
COc1ccc(/C=N/NC(=O)c2ccc(Cl)cc2)cc1Cn1cc(Cl)cn1	none
Fc1ccc(CNC(=S)NCc2ccccc2)cc1	none
Cc1ccc(NC(=O)c2c(C(F)(F)F)nn(C)c2SCc2cccc(C(F)(F)F)c2)cc1C	MPTP inh 67.9 | NR2E3 ag conf inactive | GAL4-VP16 luc inactive | MPTP counter 83.3
C[C@@]12C(=O)Nc3ccc(Br)cc3C(=O)N1[C@H]1c3cc(Br)ccc3OC[C@@H]1[C@@H]2c1ccccc1	none
Cc1cc(Cl)nc(Cl)c1C(=O)N1CCOCC1	none
C/C=C(/C)C(=O)OC1CC(C)(C)C[C@H]2C3=CC[C@@H]4[C@@]5(C)CCC(O[C@@H]6O[C@@H](C(=O)O)[C@@H](O)C(O[C@@H]7OC[C@H](O)[C@@H](O)[C@@H]7O[C@@H]7OC(CO)C(O)[C@@H](O)[C@@H]7O)C6O[C@@H]6OC(CO)C(O)C(O)C6O)[C@@](C)(CO)[C@@H]5CC[C@]4(C)[C@]3(C)CC(O)[C@@]12CO (stereo partly specified)	none (no result: NR2E3 ag-1) | NR2E3 ag conf inactive | GAL4-VP16 luc inactive
Cc1ccc(NC(=O)c2ccc(-n3cccn3)c([N+](=O)[O-])c2)cc1	none
CCCc1ccc(C(C)NC(=S)NCc2ccc(F)cc2)cc1 (stereo unspecified)	MPTP inh 64.0, NR2E3 ag-2 77.3 | NR2E3 ag conf inactive | GAL4-VP16 luc inactive | MPTP counter 91.4
O=C(c1cc(COc2ccc3ncccc3c2)on1)N1CCCC1	MPTP inh 52.2, NR2E3 ag-2 83.8 | NR2E3 ag conf 79.8 | GAL4-VP16 luc inactive | MPTP counter 69.9
CCN(CC)S(=O)(=O)c1cccc(NC(=O)Nc2cccc(C(F)(F)F)c2)c1	MPTP inh 86.8, NR2E3 ag-2 74.8 | NR2E3 ag conf inactive | GAL4-VP16 luc inactive | MPTP counter 68.7
